25 compounds from PubChem BioAssay AID624401 (The Scripps Research Institute Molecular Screening Center, 2012) can be followed below.

Calls of active or inactive are those of the source.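 Rule for the calls: active = activation of 20% or more; inactive = activation below 20%, including negative responses.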

This experiment deals with Aryl hydrocarbon receptor (Homo sapiens) (UniProt P35869). Nature of the experiment: AhR reporter activation, late-stage follow-up, counter-screen for AHR activator project, luminescence, HG2L7.5c1 cells, set 2 (AID 624401). The note with it: HG2L7.5c1 HepG2 DRE-luciferase reporter, 24 h; for activation: at 10 µM, stronger effect = higher value. An outline of the steps:
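Assay system: HepG2-derived HG2L7.5c1 AHR luciferase reporter cells. Probe or stimulus: reporter construct with MMTV promoter plus 20 murine CYP1A1 DREs. Times: 24 h compound exposure, 37 °C. Measured by: lysate luminescence. Read-out basis: % of maximal TCDD response, Hill-fit EC50. Controls: maximal TCDD induction as high control. Replicates: triplicate wells per compound.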

One may read the EC50 as the concentration that produces a half-maximal response.

Chain of Aryl hydrocarbon receptor (Homo sapiens) (P35869 whole entry, looked up): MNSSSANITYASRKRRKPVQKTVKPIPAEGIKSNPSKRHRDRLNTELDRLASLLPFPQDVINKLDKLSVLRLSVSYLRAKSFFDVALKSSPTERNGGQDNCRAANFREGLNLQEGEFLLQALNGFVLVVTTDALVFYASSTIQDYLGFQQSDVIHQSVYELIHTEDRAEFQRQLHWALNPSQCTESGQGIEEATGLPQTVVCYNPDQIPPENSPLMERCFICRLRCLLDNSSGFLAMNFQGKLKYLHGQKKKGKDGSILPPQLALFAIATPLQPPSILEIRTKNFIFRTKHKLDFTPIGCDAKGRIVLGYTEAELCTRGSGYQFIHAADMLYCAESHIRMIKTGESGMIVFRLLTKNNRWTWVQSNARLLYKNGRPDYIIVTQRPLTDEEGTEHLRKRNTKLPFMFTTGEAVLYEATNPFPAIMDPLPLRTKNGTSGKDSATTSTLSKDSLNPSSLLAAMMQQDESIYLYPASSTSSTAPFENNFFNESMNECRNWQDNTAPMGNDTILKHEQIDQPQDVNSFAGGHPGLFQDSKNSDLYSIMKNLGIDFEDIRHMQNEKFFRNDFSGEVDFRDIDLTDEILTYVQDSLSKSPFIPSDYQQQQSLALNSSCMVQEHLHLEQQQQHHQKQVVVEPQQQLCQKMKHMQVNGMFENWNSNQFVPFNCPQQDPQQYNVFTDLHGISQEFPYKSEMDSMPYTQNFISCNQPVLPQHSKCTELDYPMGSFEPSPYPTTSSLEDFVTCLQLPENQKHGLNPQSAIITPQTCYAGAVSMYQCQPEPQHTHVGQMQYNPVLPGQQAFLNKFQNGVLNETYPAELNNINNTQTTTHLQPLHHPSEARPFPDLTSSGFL

Regarding `COc1ccc(-c2cc(-c3ccc(C)cc3O)[nH]n2)cc1`, the activation was 15.6%.

In the case of `CCOC(=O)c1c(C)nn(-c2cc(Cl)ccc2Cl)c1C`, the activation result is “inactive”. Still for that read-out and setting: to `O=C(CSc1nc(-c2ccc(F)cc2)cs1)Nc1ccccn1` belongs “inactive”; to `Cc1cccc(C)c1NC(=O)c1ccc(C(=O)Nc2c(C)cccc2C)nc1`, “inactive”; to `CN(Cc1cc(-c2cccs2)n[nH]1)Cc1coc2ccccc2c1=O`, “inactive”. On the same count and under the same terms, to `Cc1ccnc(NC(=O)CSc2nc3ccccc3s2)c1` belongs “inactive”. For `Cc1ccc(-c2cc(-c3cccc(F)c3)n[nH]2)c(O)c1`, the EC50 is 650 nM. With `Cc1cc(Br)cc(C)c1Nc1ccnc(Nc2ccc(C#N)cc2)n1`, the activation result was “inactive”. With `CCOc1ccccc1NC(=O)c1ccc(C(=O)Nc2ccccc2OCC)nc1`, the activation was 48.4%. Take `Cc1ccc(NC(=O)c2ccc(C(=O)Nc3ccc(C)cc3C)nc2)c(C)c1`: the activation entry was “inactive”. Still for that read-out and setting: to `Nc1nc(Cl)cc(Nc2ccccc2F)n1` belongs “inactive”; to `COc1ccc(Nc2cc(Cl)nc(N)n2)cc1`, “inactive”. In the case of `COc1ccc(O)c(-c2cc(-c3cccs3)[nH]n2)c1`, the activation result was “inactive”.

As to `COc1ccc(Nc2cc(Cl)nc(N)n2)cc1OC`, the activation result is “inactive”. Take `Cc1ccc(O)c(-c2cc(-c3ccccc3Cl)[nH]n2)c1`: the activation is 32%. Regarding `Nc1nc(Cl)cc(Nc2ccc(Oc3ccccc3)cc2)n1`, the activation was 25.2%. Turning to `Cc1ccc(-c2cc(-c3ccc(Cl)cc3)n[nH]2)c(O)c1`, the EC50 was 4000 nM. With `O=C(CSc1nc2ccccc2s1)Nc1ccccn1`, the activation is 18.9%.

Take `Cc1cccc(NC(=O)c2cc(-c3ccc(C)cc3O)n[nH]2)c1`: the activation result was “inactive”. In the case of `COc1ccc(NC(=O)c2ccc(C(=O)Nc3ccc(OC)cc3OC)nc2)c(OC)c1`, the activation result was “inactive”. Same read-out and setting: the value for `COc1ccc(Cl)cc1NC(=O)c1ccc(C(=O)Nc2cc(Cl)ccc2OC)nc1` was “inactive”.

For the compound `Cc1ccc(-c2cc(-c3ccc(F)cc3)n[nH]2)c(O)c1`, the EC50 was 250 nM. Take `O=C(CSc1nc2ccccc2s1)Nc1ccc(Cl)cn1`: the activation result was “inactive”.

In the case of `Cc1csc(SCC(=O)Nc2ccccn2)n1`, the activation result is “inactive”. As to `Cc1cc(Nc2ccc(F)cc2)nc(N)n1`, the activation entry was “inactive”.
